Data published in ChEMBL document CHEMBL1154990, “Three new cytochalasins produced by an endophytic fungus in the genus Rhinocladiella” (2000).

Experiments:
SW-620 = experiment: Cytotoxicity against human SW620 cells after 72 hrs; type: functional
How it was run: (§1)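 Cells seeded at 2.5×10^4 cells/mL (150 μL per well) and preincubated ~24 h at 37 °C, 5% CO₂. Compounds dissolved at 1.0 mg/mL in MeOH (stock), 50 μL added, then serially diluted 4-fold for eight concentrations. After 72 h further incubation, cells fixed with HBSS–formaldehyde–water (1:1:8) for 10 min. Stained with 0.0075% crystal violet for 15 min. Concentration giving total cell kill (IC100) read.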

[1] = Cytotoxicity against human A2780S cells after 72 hrs; type: functional, A2780; how it was run: as §1
HCT-116 = experiment: Cytotoxicity against human HCT116 cells after 72 hrs; type: functional; how it was run: as §1

`CC1/C=C/C(=O)O[C@@]23C(=O)N[C@@H](Cc4ccccc4)[C@@H]2[C@H](C)[C@@]2(C)O[C@H]2[C@@H]3/C=C/CC(C)C1O` (stereo partly specified) gave an IC100 (SW-620) of 15.6 µg/mL, an IC100 [1] of 3.91 µg/mL and an IC100 (HCT-116) of 3.91 µg/mL.
Compound `CC1CCC(=O)O[C@@]23C(=O)N[C@@H](Cc4ccccc4)[C@@H]2[C@H](C)[C@@]2(C)O[C@H]2[C@@H]3/C=C/CC(C)(O)C1=O` (stereo partly specified) has an IC100 (SW-620) of 62.5 µg/mL, an IC100 [1] of 15.6 µg/mL and an IC100 (HCT-116) of 15.6 µg/mL.
With `CC1CCC(=O)O[C@@]23C(=O)N[C@@H](Cc4ccccc4)[C@@H]2[C@H](C)[C@@]2(C)O[C@H]2[C@@H]3/C=C/CC(CO)C1=O` (stereo partly specified) the IC100 [1] was 3.91 µg/mL and the IC100 (HCT-116) was 15.6 µg/mL.
In the case of `C[C@H]1C/C=C/[C@H]2[C@@H]3O[C@]3(C)[C@@H](C)[C@H]3[C@H](Cc4ccccc4)NC(=O)[C@]32OC(=O)O/C=C/[C@@](C)(O)C1=O` [CYTOCHALASIN E], the IC100 (SW-620) is reported as 0.977 µg/mL, the IC100 [1] is reported as less than 0.0153 µg/mL and the IC100 (HCT-116) is reported as 0.244 µg/mL.
